Test [1] has as its system Arthrodermataceae. Kind of test: Antifungal activity against dermatophytes at 28 degC after 5 days by broth microdilution test. Conditions: for MFC: Arthrodermataceae. (Broth dilution looks for growth in wells or tubes with falling amounts of substance.)
Test [2] concerns Arthrodermataceae. Kind of test: Antifungal activity against dermatophytes at 28 degC after 7 days by broth microdilution test. It counts as functional. Conditions: 168 h. The essentials: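 Ten clinical isolates (two M. canis, five M. gypseum, three T. mentagrophytes) tested by NCCLS M38-A broth microdilution in MOPS-buffered RPMI 1640, pH 7.0, over 0.25–128 µg/mL. Conidial/hyphal suspension from PDA slants (28 °C, 7 days) adjusted to 65–70% transmittance at OD530, then diluted 1:50.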

Test [3] has as its system Candida albicans. Kind of test: Antifungal activity against Candida albicans ATCC 10261 at 35 degC after 48 to 96 hrs by broth microdilution test. The format is functional. The essentials:
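Minimal fungicidal concentration for Candida. […] MFC is the lowest concentration allowing fewer than two colonies (99% killing).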

In test [4] the test system is Arthrodermataceae. Kind of test: Antifungal activity against dermatophytes at 28 degC after 48 to 96 hrs by broth microdilution test.
In a further test the test system is Candida parapsilosis. Kind of test: Antifungal activity against Candida parapsilosis ATCC 22019 at 35 degC after 48 hrs by broth microdilution test. It counts as functional. Conditions: for MFC: read-out: MFC. In outline:
(§1)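 Broth microdilution per NCCLS M27-A2. Stocks in 100% DMSO, diluted in RPMI 1640 with 0.165 M MOPS at pH 7.0; final range 0.25–128 µg/mL. Inoculum 1000–5000 cells/mL from SDA subcultures. […] C. parapsilosis ATCC22019 served as QC strain.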

Test [5] has as its system Candida albicans. Kind of test: Antifungal activity against Candida albicans ATCC 10261 at 35 degC after 48 hrs by broth microdilution test. It counts as functional. The essentials: as §1
[6] abbreviates: Candida albicans, ATCC 10261, read-out: MFC.
Where [7] appears, read: Lodderomyces parapsilosis, ATCC 22019, 48 h.
Where [8] appears, read: Lodderomyces parapsilosis, ATCC 22019, 48 h, read-out: MIC.
The mark [9] stands for this setting: Candida albicans, ATCC 10261, 48 h, read-out: MIC.
Where [10] appears, read: Candida albicans, ATCC 10261, 48 h, read-out: MIC50.
[11] abbreviates: Candida albicans, ATCC 10261, 48 h, read-out: MIC90.

Converted amounts (≈) assume the structure as drawn.

For orientation: MFC means the smallest concentration meeting the test's criterion for killing the fungus. In general, MIC refers to the smallest concentration in the dilution series that meets the test's criterion for growth inhibition. For orientation: MIC50 means an inhibitory concentration at the 50% level, which refers to growth in some studies and to a panel of isolates in others. One may read the MIC90 as an inhibitory concentration at the 90% level, which refers to growth in some studies and to a panel of isolates in others. For `Cc1ccc(C(CCn2ccnc2)Oc2ccc(C(C)(C)C)cc2)cc1` (centres undefined), the MFC90 in the test with Arthrodermataceae [1] was 16 µg/mL (≈ 45.9 µM); in the test with Candida albicans [3], 64 µg/mL (≈ 184 µM). For the same compound, the MFC in the test with Arthrodermataceae [1] came out at 14.4 µg/mL (≈ 41.3 µM); with Candida albicans [3] (setting [6]) it was 58 µg/mL (≈ 166 µM); in the test on Candida parapsilosis (setting [7]) it was 16 µg/mL (≈ 45.9 µM). In addition, the MIC against Arthrodermataceae [2] is 11.2 µg/mL (≈ 32.1 µM); in the test on Candida parapsilosis (setting [8]), 8 µg/mL (≈ 23 µM); in the test on Candida albicans [5] (setting [9]), 52.1 µg/mL (≈ 150 µM). The MIC50 was found to be 8 µg/mL (≈ 23 µM) in the test on Arthrodermataceae [2] and 64 µg/mL (≈ 184 µM) with Candida albicans [5] (setting [10]). For the same compound, the MIC90 turned out to be 16 µg/mL (≈ 45.9 µM) against Arthrodermataceae [2] and 64 µg/mL (≈ 184 µM) with Candida albicans [5] (setting [11]). The MFC50 against Candida albicans [3] is 64 µg/mL (≈ 184 µM); with Arthrodermataceae [4] it was 16 µg/mL (≈ 45.9 µM).

Regarding `Clc1cccc(Cl)c1OC(CCn1ccnc1)c1ccccc1` (centres undefined), the MFC90 was determined as 32 µg/mL (≈ 92.2 µM) in the test on Arthrodermataceae [1] and 64 µg/mL (≈ 184 µM) against Candida albicans [3]. Besides, the MFC against Arthrodermataceae [1] was determined as 28.8 µg/mL (≈ 82.9 µM); with Candida albicans [3] (setting [6]) it was 64 µg/mL (≈ 184 µM); with Candida parapsilosis (setting [7]), 32 µg/mL (≈ 92.2 µM). The MIC worked out at 7.6 µg/mL (≈ 21.9 µM) in the test on Arthrodermataceae [2], 2 µg/mL (≈ 5.76 µM) in the test with Candida parapsilosis (setting [8]) and 46.2 µg/mL (≈ 133 µM) in the test with Candida albicans [5] (setting [9]). For the same compound, the values for the MIC50 in the test on Arthrodermataceae [2] and in the test with Candida albicans [5] (setting [10]) were 8 µg/mL (≈ 23 µM) and 64 µg/mL (≈ 184 µM), respectively. For the same compound, the MIC90 in the test with Arthrodermataceae [2] was found to be 8 µg/mL (≈ 23 µM); in the test on Candida albicans [5] (setting [11]), 64 µg/mL (≈ 184 µM). Moreover, the MFC50 came to 64 µg/mL (≈ 184 µM) against Candida albicans [3] and 32 µg/mL (≈ 92.2 µM) against Arthrodermataceae [4].

`CNCCC(Oc1ccc(C(F)(F)F)cc1)c1ccccc1` (centres undefined) [FLUOXETINE]: in the test on Arthrodermataceae [1], the MFC90 turned out to be 64 µg/mL (≈ 207 µM) and the MFC is 64 µg/mL (≈ 207 µM). In the test with Arthrodermataceae [2], this compound came in with an MIC of 45 µg/mL (≈ 145 µM), an MIC50 of 32 µg/mL (≈ 103 µM) and an MIC90 of 64 µg/mL (≈ 207 µM). In addition, in the test with Arthrodermataceae [4], the MFC50 came to 64 µg/mL (≈ 207 µM).

Take `O=[N+]([O-])O.c1ccc(C(OCCn2ccnc2)c2ccccc2)cc1`: the MFC50 with Candida albicans [3] was 128 µg/mL. The compound further came in with an MFC90 with Candida albicans [3] of over 256 µg/mL. Moreover, the MFC in the test with Candida albicans [3] (setting [6]) is 230 µg/mL; with Candida parapsilosis (setting [7]), 64 µg/mL. In addition, the MIC with Candida parapsilosis (setting [8]) was determined as 32 µg/mL; in the test on Candida albicans [5] (setting [9]), 78.1 µg/mL. In the test with Candida albicans [5] (setting [10]), the MIC50 was 64 µg/mL. Further, the MIC90 in the test on Candida albicans [5] (setting [11]) came out at 128 µg/mL.

`Cc1ccc(C(CCn2ccnc2)Oc2ccc(Cl)cc2C)cc1` (centres undefined) registered an MFC50 against Candida albicans [3] of 64 µg/mL (≈ 188 µM). The MFC90 in the test with Candida albicans [3] worked out at 64 µg/mL (≈ 188 µM). Further, the MFC in the test on Candida albicans [3] (setting [6]) amounted to 58 µg/mL (≈ 170 µM); with Candida parapsilosis (setting [7]) it was 16 µg/mL (≈ 46.9 µM). Further, the MIC in the test with Candida parapsilosis (setting [8]) was found to be 4 µg/mL (≈ 11.7 µM); in the test on Candida albicans [5] (setting [9]), 16 µg/mL (≈ 46.9 µM). For the same compound, the MIC50 in the test on Candida albicans [5] (setting [10]) was 16 µg/mL (≈ 46.9 µM). Further, in the test with Candida albicans [5] (setting [11]), the MIC90 stood at 16 µg/mL (≈ 46.9 µM).

Regarding `Clc1ccc(C(OCCn2ccnc2)c2ccc(Cl)cc2Cl)cc1.O=[N+]([O-])O` (centres undefined), in the test on Candida albicans [3], the MFC50 came out at 128 µg/mL. The compound also registered an MFC90 against Candida albicans [3] of 256 µg/mL. In addition, the MFC with Candida albicans [3] (setting [6]) amounted to 145 µg/mL; in the test on Candida parapsilosis (setting [7]), 32 µg/mL. Moreover, the MIC with Candida parapsilosis (setting [8]) was determined as 16 µg/mL; with Candida albicans [5] (setting [9]) it was 34.4 µg/mL. Also, in the test with Candida albicans [5] (setting [10]), the MIC50 came out at 32 µg/mL. Further, the MIC90 in the test with Candida albicans [5] (setting [11]) worked out at 64 µg/mL.

Regarding `Cc1ccc(OC(CCCCn2ccnc2)c2ccc(Cl)cc2)cc1` (centres undefined), in the test with Candida albicans [3], the MFC50 was found to be 32 µg/mL (≈ 90.2 µM). In addition, in the test on Candida albicans [3], the MFC90 came out at 32 µg/mL (≈ 90.2 µM). Further, the MFC in the test on Candida albicans [3] (setting [6]) was found to be 32 µg/mL (≈ 90.2 µM); in the test on Candida parapsilosis (setting [7]), 8 µg/mL (≈ 22.5 µM). The MIC with Candida parapsilosis (setting [8]) was 8 µg/mL (≈ 22.5 µM); with Candida albicans [5] (setting [9]) it was 32 µg/mL (≈ 90.2 µM). Moreover, the MIC50 in the test with Candida albicans [5] (setting [10]) was determined as 32 µg/mL (≈ 90.2 µM). For the same compound, in the test with Candida albicans [5] (setting [11]), the MIC90 was 32 µg/mL (≈ 90.2 µM).

`Cc1ccc(C(CCn2ccnc2)Oc2ccccc2)cc1` (centres undefined) gave an MFC50 with Candida albicans [3] of 32 µg/mL (≈ 109 µM). Also, the MFC90 against Candida albicans [3] amounted to 64 µg/mL (≈ 219 µM). In addition, the values for the MFC with Candida albicans [3] (setting [6]) and in the test with Candida parapsilosis (setting [7]) were 38.4 µg/mL (≈ 131 µM) and 32 µg/mL (≈ 109 µM), respectively. Moreover, the MIC in the test with Candida parapsilosis (setting [8]) came to 4 µg/mL (≈ 13.7 µM); in the test on Candida albicans [5] (setting [9]), 20.3 µg/mL (≈ 69.4 µM). The MIC50 with Candida albicans [5] (setting [10]) amounted to 16 µg/mL (≈ 54.7 µM). Besides, the MIC90 in the test on Candida albicans [5] (setting [11]) came out at 32 µg/mL (≈ 109 µM).

`Clc1ccc(C(OCCn2ccnc2)c2ccc(Cl)cc2Cl)c(Cl)c1` came in with an MFC50 in the test with Candida albicans [3] of over 128 µg/mL. Moreover, the MFC90 in the test with Candida albicans [3] was over 128 µg/mL. Further, the MFC in the test on Candida albicans [3] (setting [6]) was over 128 µg/mL; in the test with Candida parapsilosis (setting [7]), 64 µg/mL (≈ 154 µM). The MIC in the test with Candida parapsilosis (setting [8]) is 32 µg/mL (≈ 76.9 µM); with Candida albicans [5] (setting [9]) it was over 128 µg/mL. Besides, the MIC50 in the test with Candida albicans [5] (setting [10]) was over 128 µg/mL. Moreover, the MIC90 in the test on Candida albicans [5] (setting [11]) was over 128 µg/mL.

In the test with Candida albicans [3], `Cc1ccc(OC(CCn2ccnc2)c2ccccc2)cc1` (single isomer, unassigned; (-)) came in with an MFC of 51.4 µg/mL (≈ 176 µM), an MFC50 of 64 µg/mL (≈ 219 µM) and an MFC90 of 64 µg/mL (≈ 219 µM). Also, the MIC in the test with Candida parapsilosis was found to be 2 µg/mL (≈ 6.84 µM). In the test with Candida albicans [5], this compound displayed a minimum inhibitory concentration (MIC) of 28.3 µg/mL (≈ 96.8 µM), an MIC50 of 16 µg/mL (≈ 54.7 µM) and an MIC90 of 64 µg/mL (≈ 219 µM).

The values above are taken from ChEMBL document CHEMBL1157464, “1-[(3-Aryloxy-3-aryl)propyl]-1H-imidazoles, new imidazoles with potent activity against Candida albicans and dermatophytes. Synthesis, structure-activity relationship, and molecular modeling studies” (J Med Chem, 2008).
